Measurements published in ChEMBL document CHEMBL3112446, “Discovery and optimization of a new class of pyruvate kinase inhibitors as potential therapeutics for the treatment of methicillin-resistant Staphylococcus aureus infections” (Bioorg Med Chem, 2014).
≈ marks a conversion by molar mass, not a printed value. Calls of active or inactive are those of the source. No cut-off for these calls is given here.

Legend:
Staphylococcus aureus [1] = test: Bactericidal activity against Staphylococcus aureus harboring LAC Dpyk::ErmR mutant at 1.6 uM after 8 to 24 hrs; type: functional, organism-based
How it was run: (§1)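 S. aureus LAC pyk::ErmR (pyk replaced by an ErmR cassette) and WT overnight cultures were washed twice in PBS and diluted to OD600 0.1 (~2.5 × 10^7 cfu/ml). Media were pre-warmed (37 °C) BHI or TSB without glucose plus 1% sodium pyruvate (TSB-G+P), ±1.6 µM inhibitor. Cultures grew at 37 °C, 250 rpm. Viable counts were taken by dilution plating on glucose-free TSA plus 1% pyruvate at 0, 8 and 24 h.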

Staphylococcus aureus [2] = test: Bacteriostatic activity against Staphylococcus aureus harboring LAC Dpyk::ErmR mutant in TSB-G+P medium at 1.6 uM after 8 to 24 hrs; type: functional, organism-based; how it was run: as §1
Staphylococcus aureus [3] = test: Bacteriostatic activity against Staphylococcus aureus harboring LAC Dpyk::ErmR mutant in Brain-Heart infusion broth medium at 1.6 uM after 8 to 24 hrs; type: functional, organism-based; how it was run: as §1
Staphylococcus aureus [4] = test: Antibacterial activity against methicillin-resistant Staphylococcus aureus MW2 by two fold serial dilution method; type: functional
Staphylococcus aureus [5] = test: Antibacterial activity against Staphylococcus aureus ATCC 29213 by two fold serial dilution method in presence of efflux inhibitor verapamil; type: functional
How it was run: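 S. aureus ATCC29213, 96-well twofold broth microdilution in CAMHB with verapamil 200 mg/L (sub-inhibitory) versus plain CAMHB. Incubated 18–24 h at 37 °C, OD600 read, compound-plus-medium background subtracted. MIC is the lowest concentration giving complete growth inhibition relative to compound-free wells.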

[6] = Inhibition of methicillin-resistant Staphylococcus aureus pyruvate kinase; conditions: read-out: IC50
How it was run: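 His-tagged MRSA PK. Compounds diluted in 100% DMSO. IC50 calculated from a triplicate 15-point titration.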

Staphylococcus aureus [7] = test: Bacteriostatic activity against wild type Staphylococcus aureus at 1.6 uM after 8 to 24 hrs; type: functional, organism-based
How it was run: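 Washed overnight cultures were diluted to OD600 = 0.1 (~2.5 × 10^7 cfu/ml) in pre-warmed medium, either BHI or glucose-free TSB with 1% sodium pyruvate, ±1.6 µM compound. Grown at 37 °C with shaking at 250 rpm. Viable counts by dilution plating on glucose-free TSA with 1% pyruvate at 0, 8 and 24 h.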

Staphylococcus aureus [8] = test: Antibacterial activity against Staphylococcus aureus […]; type: functional
Staphylococcus aureus [9] = test: Antibacterial activity against Staphylococcus aureus MRSA252; type: functional

## Clc1ccc2[nH]c(-c3cc4ccc(Br)cc4[nH]3)cc2c1
Staphylococcus aureus [1]
  Activity: inactive
Staphylococcus aureus [2]
  Activity: inactive
Staphylococcus aureus [3]
  Activity: Active
Staphylococcus aureus [4]
  MIC: 0.5 µg/mL (≈ 1.45 µM)
Staphylococcus aureus [5]
  MIC: 0.5 µg/mL
[6]
  IC50: 2 nM
Staphylococcus aureus [7]
  Activity: Active

## O=C1NC[C@@H](c2c[nH]c3cc(Br)ccc23)N[C@H]1c1c[nH]c2cc(Br)ccc12 (relative stereo) [CIS-3,4-DIHYDROHAMACANTHIN B]
Staphylococcus aureus [8]
  MIC: 12.5 µg/mL (≈ 25.6 µM)
Staphylococcus aureus [9]
  MIC: 12.5 µg/mL (≈ 25.6 µM)
[6]
  IC50: 16 nM
